What all share (format): functional
The nature of assay [1]: Competitive inhibition of Cu2-amyloid beta (1 to 20) complex-induced DTBC oxidation by spectrophotometry. Put shortly:
(§1)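 Cu(II)–Aβ complex formed just before assay by mixing stoichiometric Cu(II) and peptide at μM level in the reaction solution. Several concentrations of DTBC or THB substrate are incubated with a constant Cu(II)–Aβ concentration in 0.1 M HEPES, pH 7.4, 25 °C. Ki is obtained from Lineweaver–Burk analysis assuming competitive inhibition.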

A short description of assay [2]: Competitive inhibition of Cu2-amyloid beta (1 to 16) complex-induced DTBC oxidation by spectrophotometry. The method in brief:
as §1

The nature of assay [3]: Competitive inhibition of Cu2-amyloid beta (1 to 20) complex-induced THB oxidation by spectrophotometry. Put shortly:
as §1

A short description of assay [4]: Inhibition of Cu2-amyloid beta (1 to 16) complex-induced dopamine oxidation by spectrophotometry. Put shortly:
(§2)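 Cu(II)–Aβ prepared fresh from stoichiometric Cu(II) and peptide at μM level. Dopamine oxidation (1.0 mM for inhibition plots; varied for Lineweaver–Burk) is catalysed by 2.0 μM Cu–Aβ1-40, 3.0 μM Cu–Aβ1-16, or 3.0 or 17.0 μM Cu–Aβ1-20, in 0.1 M HEPES pH 7.4, 25 °C. Inhibitor is titrated to give IC50. Ki comes from a 1/v vs 1/[dopamine] plot, competitive model.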

Assay [5] in a line: Inhibition of Cu2-amyloid beta (1 to 40) complex-induced dopamine oxidation by spectrophotometry. The method in brief: as §2
A short description of assay [6]: Inhibition of Cu2-amyloid beta (1 to 20) complex-induced dopamine oxidation by spectrophotometry. Put shortly:
as §2

Assay [7] in a line: Competitive inhibition of full-length Cu2-amyloid beta (1 to 40) complex-induced dopamine oxidation by Lineweaver-Burk plot analysis. The method in brief: as §2
The nature of assay [8]: Inhibition of Cu2-amyloid beta (1 to 16) complex-induced THB oxidation by spectrophotometry. Put shortly:
as §1

Assay [9] can be described thus: Inhibition of Cu2-amyloid beta (1 to 16) complex-induced DTBC oxidation by spectrophotometry. Put shortly: as §1

From ChEMBL document CHEMBL1909634, “Vitamin B6s inhibit oxidative stress caused by Alzheimer's disease-related Cu(II)-β-amyloid complexes-cooperative action of phospho-moiety” (Bioorg Med Chem Lett, 2011) come the findings set out here.

Broadly, the Ki is a measure of affinity in units of concentration, obtained from inhibition or displacement. A higher Ki goes with lower affinity. Broadly, the IC50 is the concentration at which inhibition is half-maximal. A lower IC50 goes with greater potency.

SMILES strings stand for the structures. Structures can show the parent of a compound that is named as a salt.

Consider `Cc1ncc(COP(=O)(O)O)c(C=O)c1O` [PYRIDOXAL PHOSPHATE ANHYDROUS], for which the figures for the inhibition constant Ki in [1] and in assay [2] were 0.2 mM and 0.13 mM, respectively.
`Cc1ncc(CO)c(C=O)c1O` [PYRIDOXAL]: the Ki stood at 1.12 mM in assay [1], 2.8 mM in assay [3] and 0.67 mM in assay [2].
`Cc1ncc(CO)c(CN)c1O` [PYRIDOXAMINE]: the half-inhibitory concentration (IC50) in assay [4], in [5] and in assay [6] was 7 mM each time. Also, the inhibition constant (Ki) in assay [6] worked out at 1.4 mM; in assay [7] it was 1.42 mM.
With `Cc1ncc(CO)c(CO)c1O` [PYRIDOXINE HYDROCHLORIDE], the Ki is 5.56 mM in [4], 8.29 mM in assay [6], 8.67 mM in assay [8] and 5.05 mM in assay [9].
